Assay results reported in ChEMBL document CHEMBL2346610, “N-Alkyldeoxynojirimycin derivatives with novel terminal tertiary amide substitution for treatment of bovine viral diarrhea virus (BVDV), Dengue, and Tacaribe virus infections” (Bioorg Med Chem Lett, 2013).
Active and inactive are the calls of the source. No cut-off for these calls is given here.

What was measured:
Tacaribe virus = test: Antiviral activity against Tacaribe virus infected in human Huh7.5 cells; type: functional, organism-based; conditions: Mammarenavirus tacaribeense, Huh-7
[1] = Cytotoxicity against BHK cells by MTT assay; type: cell-based, Mesocricetus auratus; conditions: hamster
[2] = system: Bovine viral diarrhea virus 1; test: Antiviral activity against BVDV infected in MDBK cells assessed as reduction of viral yield; type: functional, organism-based; conditions: Bovine viral diarrhea virus isolates and strains
How it was run: (§1)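 Assays were run in MDBK cells. BVDV antiviral activity was measured by virus yield reduction and reported as EC50. Cytotoxicity was measured by MTT assay and reported as CC50.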

[3] = Cytotoxicity against MDBK cells by MTT assay; type: cell-based, Bos taurus; conditions: cattle; how it was run: as §1
Dengue virus = test: Antiviral activity against Dengue virus infected in BHK cells; type: functional, organism-based
[4] = Cytotoxicity against human Huh7.5 cells by MTT assay; type: cell-based, Huh-7
[5] = system: Bovine viral diarrhea virus 1; test: Reduction of BVDV E2 protein mobility rate infected in MDBK cells at EC50 after 22 hrs by Western blot analysis; type: functional, organism-based
How it was run: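 MDBK cells were infected with BVDV at MOI 1 for 1 h, then mock-treated or compound-treated. Cells were harvested 22 h post-infection. Lysates were run on electrophoresis and Western blotted, detecting BVDV E2 glycoprotein and β-actin loading control simultaneously.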

| SMILES | EC50 (Tacaribe virus) [µM] | CC50 [1] [µM] | EC50 [2] [µM] | CC50 [3] [µM] | EC50 (Dengue virus) [µM] | CC50 [4] [µM] | Activity [5] |
| --- | --- | --- | --- | --- | --- | --- | --- |
| CC(C)(C)C(=O)N(CCCCCCN1C[C@H](O)[C@@H](O)[C@H](O)[C@H]1CO)C1CCCC1 | 4 | > 500 | 0.85 | > 500 | 2 | > 500 |  |
| CC(=O)N(CCCCCCN1C[C@H](O)[C@@H](O)[C@H](O)[C@H]1CO)c1ccc(F)cc1F |  |  | 6 | > 500 |  |  | Active |
| CC(C)(C)C(=O)N(CCCCCCN1C[C@H](O)[C@@H](O)[C@H](O)[C@H]1CO)c1cc(F)ccc1F | 0.62 | > 500 | 0.4 | > 500 | 5.4 | > 500 |  |
| CC(C)(C)C(=O)N(CCCCCCN1C[C@H](O)[C@@H](O)[C@H](O)[C@H]1CO)C1CCCCCCC1 | 0.29 | 208 | 0.24 | 270 | 0.8 | 150 |  |
| CC(C)(C)C(=O)N(CCCCCCN1C[C@H](O)[C@@H](O)[C@H](O)[C@H]1CO)C1CCCCC1 | 0.2 | > 500 | 0.2 | > 500 | 0.28 | 500 | Active |
| CC(C)(C)CC(=O)N(CCCCCCN1C[C@H](O)[C@@H](O)[C@H](O)[C@H]1CO)C1CCCCC1 | 0.4 | > 500 | 0.18 | > 500 | 1.5 | > 500 | Active |
| CC1CCCCC1NCCCCCCN1C[C@H](O)[C@@H](O)[C@H](O)[C@H]1CO (stereo partly specified) |  |  | > 100 | > 500 |  |  | inactive |
| CC(C)(C)C(=O)N(CCCCCCN1C[C@H](O)[C@@H](O)[C@H](O)[C@H]1CO)C1CCCCCC1 | 1 | > 500 | 0.4 | > 500 | 0.8 | > 500 |  |
| CC(C)(C)C(=O)N(CCCCCCN1C[C@H](O)[C@@H](O)[C@H](O)[C@H]1CO)C1CC1 |  | > 500 | 3.75 | > 500 | 8.8 |  | Active |
| CC(C)(C)C(=O)N(CCCCCCN1C[C@H](O)[C@@H](O)[C@H](O)[C@H]1CO)C1CCC1 |  | > 500 | 0.8 | > 500 | 1.9 |  |  |
| CC(=O)N(CCCCCCN1C[C@H](O)[C@@H](O)[C@H](O)[C@H]1CO)C1CCCCC1 | 1 | > 500 | 0.28 | > 500 | 14 | > 500 |  |
| CC(C)(C)C(=O)N(CCCCCCN1C[C@H](O)[C@@H](O)[C@H](O)[C@H]1CO)C1C2CC3CC(C2)CC1C3 (stereo partly specified) | 0.5 | 192 | 0.31 | 180 | 0.125 | 125 |  |
| CC(C)(C)C(=O)N(CCCCCCN1C[C@H](O)[C@@H](O)[C@H](O)[C@H]1CO)c1ccc(F)cc1F | 2.5 | > 500 | 0.25 | > 500 | 2.2 | > 500 | Active |
| CC(C)(C)OC(=O)NCCCCCCN1C[C@H](O)[C@@H](O)[C@H](O)[C@H]1CO |  |  | 2.5 | > 500 |  |  | Active |
| CC1CCCCC1N(CCCCCCN1C[C@H](O)[C@@H](O)[C@H](O)[C@H]1CO)C(=O)C(C)(C)C (stereo partly specified) | 0.2 | > 500 | 0.22 | > 500 | 0.32 | 310 | Active |
| CC(=O)N(CCCCCCN1C[C@H](O)[C@@H](O)[C@H](O)[C@H]1CO)c1cc(F)ccc1F |  |  | 5 | > 500 |  |  |  |
| OC[C@@H]1[C@@H](O)[C@H](O)[C@@H](O)CN1CCCCCCN(C1CCCCC1)C1CCCCC1 |  |  | 6.3 | > 500 |  |  | Active |
| C[C@H]1CCCC[C@@H]1OCCCCCCN1C[C@H](O)[C@@H](O)[C@H](O)[C@H]1CO |  |  | 3.3 |  |  |  |  |
| CC1CCCCC1N(CCCCCCN1C[C@H](O)[C@@H](O)[C@H](O)[C@H]1CO)C(=O)OC(C)(C)C (stereo partly specified) | 0.3 | 230 | 0.4 | 250 | 0.3 | 240 | Active |
| CC(C)(C)C(=O)N(CCCCCCN1C[C@H](O)[C@@H](O)[C@H](O)[C@H]1CO)C12CC3CC(CC(C3)C1)C2 | 0.21 | > 500 | 0.21 | 420 | 1.38 | 170 |  |
